Reference: ChEMBL document CHEMBL3044908, “Pinolide, a new nonenolide produced by Didymella pinodes , the causal agent of ascochyta blight on Pisum sativum” (J Agric Food Chem, 2012)
Activity calls are given as the source filed them. No cut-off for these calls is given here.

Legend:
[1] = tested on: Phaseolus vulgaris; test: Phytotoxicity against Phaseolus vulgaris assessed as area of lesions at 1 mg/ml at 20 degC for 4 days; type: organism-based; conditions: in vivo, 96 h
Procedure, shortened: (§1)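 Whole plants grown one per pot in 1:1 sand/peat at 20 °C, 12 h light/dark, until about seven leaves. One leaflet detached, placed abaxial side up on 0.4% water agar, epidermis cut (three cuts over 3 mm2). A 20 μL drop of metabolite (5% MeOH in water) applied over cuts, kept at 20 °C, 12 h photoperiod. 3–4 replicates, randomized; 5% MeOH control; lesion area in mm2.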

[2] = tested on: Sonchus arvensis; test: Phytotoxicity against Sonchus arvensis (field sow-thistle) assessed as area of lesions at 1 mg/ml at 20 degC for 4 days; type: functional; procedure, shortened: as §1
[3] = tested on: Vicia faba; test: Phytotoxicity against Vicia faba assessed as area of lesions at 1 mg/ml at 20 degC for 4 days; type: organism-based; conditions: in vivo, 96 h; procedure, shortened: as §1
[4] = tested on: Cirsium arvense; test: Phytotoxicity against Cirsium arvense (Canada thistle) assessed as area of lesions at 1 mg/ml at 20 degC for 4 days; type: functional; procedure, shortened: as §1
[5] = tested on: Cicer arietinum; test: Phytotoxicity against Cicer arietinum assessed as area of lesions at 1 mg/ml at 20 degC for 4 days; type: organism-based; conditions: in vivo, 96 h; procedure, shortened: as §1
[6] = tested on: Lathyrus sativus; test: Phytotoxicity against Lathyrus sativus assessed as area of lesions at 1 mg/ml at 20 degC for 4 days; type: organism-based; conditions: in vivo, 96 h; procedure, shortened: as §1
[7] = tested on: Medicago truncatula; test: Phytotoxicity against Medicago truncatula assessed as area of lesions at 1 mg/ml at 20 degC for 4 days; type: organism-based; conditions: in vivo, 96 h; procedure, shortened: as §1
[8] = tested on: Lupinus albus; test: Phytotoxicity against Lupinus albus assessed as area of lesions at 1 mg/ml at 20 degC for 4 days; type: organism-based; conditions: in vivo, 96 h; procedure, shortened: as §1
[9] = tested on: Lens culinaris; test: Phytotoxicity against Lens culinaris assessed as area of lesions at 1 mg/ml at 20 degC for 4 days; type: organism-based; conditions: in vivo, 96 h; procedure, shortened: as §1
[10] = tested on: Chenopodium album; test: Phytotoxicity against Chenopodium album assessed as area of lesions at 1 mg/ml at 20 degC for 4 days; type: functional; procedure, shortened: as §1
[11] = tested on: Pisum fulvum; test: Phytotoxicity against Pisum fulvum assessed as area of lesions at 1 mg/ml at 20 degC for 4 days; type: organism-based; conditions: lathyrus fulvus, in vivo, 96 h; procedure, shortened: as §1
[12] = tested on: Pisum sativum; test: Phytotoxicity against Pisum sativum (pea)assessed as area of lesions at 1 mg/ml at 20 degC for 4 days; type: organism-based; conditions: lathyrus oleraceus, in vivo, 96 h; procedure, shortened: as §1

CCC[C@H]1OC(=O)[C@@H](O)CC/C=C/[C@H](O)[C@@H]1O
Activity [1]: Non-toxic | Activity [2]: inactive | Activity [3]: Non-toxic | Activity [4]: inactive | Activity [5]: Non-toxic | Activity [6]: Non-toxic | Activity [7]: Non-toxic | Activity [8]: Non-toxic | Activity [9]: Non-toxic | Activity [10]: inactive | Activity [11]: Non-toxic | Activity [12]: Non-toxic

CCC[C@H]1OC(=O)[C@@H](O)CC/C=C/[C@@H](O)[C@@H]1O (relative stereo) [Pinolide]
Activity [1]: Non-toxic | Activity [2]: inactive | Activity [3]: Non-toxic | Activity [4]: inactive | Activity [5]: Non-toxic | Activity [6]: Non-toxic | Activity [7]: Non-toxic | Activity [8]: Non-toxic | Activity [9]: Non-toxic | Activity [10]: inactive | Activity [11]: Non-toxic | Activity [12]: Non-toxic

CCC[C@H]1OC(=O)[C@H](O)CC/C=C/[C@H](O)[C@@H]1O [HERBARUMIN II]
Activity [1]: Non-toxic | Activity [2]: inactive | Activity [3]: Non-toxic | Activity [4]: inactive | Activity [5]: Non-toxic | Activity [6]: Non-toxic | Activity [7]: Non-toxic | Activity [8]: Non-toxic | Activity [9]: Non-toxic | Activity [10]: inactive | Activity [11]: Non-toxic | Activity [12]: Non-toxic

C/C=C/C=C/C(=O)O[C@H]1CC/C=C/[C@H](O)[C@H](O)[C@@H](CCC)OC1=O [PINOLIDOXIN]
Activity [1]: 34 mm2 | Activity [2]: 23.6 mm2 | Activity [3]: 7.2 mm2 | Activity [4]: 25 mm2 | Activity [5]: 9.1 mm2 | Activity [6]: 41.9 mm2 | Activity [7]: 49.2 mm2 | Activity [8]: 73.6 mm2 | Activity [9]: 45.5 mm2 | Activity [10]: 47.8 mm2 | Activity [11]: 21.5 mm2 | Activity [12]: 45.5 mm2
